Calls of active or inactive are those of the source. The calls are words filed in the database; no cut-off is given here.
Legend:
[1] = Cell cycle arrest in human PC3 cells assessed as accumulation at G2/M phase at 1.3 uM after 24 hrs by propidium iodide staining based flow cytometry (reference value: 22.2 +/- 0.4%); type: functional; conditions: PC-3
How it was run: (§1)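 PC3 cells exposed to compound at various concentrations for 24 h, then harvested, rinsed in ice-cold PBS and fixed in 70% alcohol at −20 °C for 16 h. After a second cold PBS wash, cells were held 20 min at room temperature in 1 mL containing 0.1% Triton X-100, 0.2 mg RNase A and 2 μL PI (1 mg/mL). DNA content was read by flow cytometry.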

[2] = Cell cycle arrest in human PC3 cells assessed as accumulation at G0/G1 phase at 4 uM after 24 hrs by propidium iodide staining based flow cytometry (reference value: 62.5 +/- […]%); type: functional; conditions: PC-3
[3] = Cell cycle arrest in human PC3 cells assessed as accumulation at S phase at 4 uM after 24 hrs by propidium iodide staining based flow cytometry (reference value: 15.3 +/- 3.1%); type: functional; conditions: PC-3; how it was run: as §1
[4] = Cell cycle arrest in human PC3 cells assessed as accumulation at G2/M phase at 4 uM after 24 hrs by propidium iodide staining based flow cytometry (reference value: 22.2 +/- 0.4%); type: functional; conditions: PC-3; how it was run: as §1
[5] = Cytotoxicity against human PC3 cells assessed as growth inhibition after 72 hrs by Alamar blue assay; type: functional, cell-based; conditions: PC-3, 72 h
[6] = Cell cycle arrest in human PC3 cells assessed as accumulation at G0/G1 phase at 0.4 uM after 24 hrs by propidium iodide staining based flow cytometry (reference value: 55.6 to 62.5%); type: functional; conditions: PC-3; how it was run: as §1
[7] = Cell cycle arrest in human PC3 cells assessed as accumulation at S phase at 0.4 uM after 24 hrs by propidium iodide staining based flow cytometry (reference value: 15.3 to 25.8%); type: functional; conditions: PC-3; how it was run: as §1
[8] = Cell cycle arrest in human PC3 cells assessed as accumulation at G2/M phase at 0.4 uM after 24 hrs by propidium iodide staining based flow cytometry (reference value: 18.7 to 22.2%); type: functional; conditions: PC-3; how it was run: as §1
[9] = Cell cycle arrest in human PC3 cells assessed as accumulation at G0/G1 phase at 1.3 uM after 24 hrs by propidium iodide staining based flow cytometry (reference value: 62.5 +/- […]%); type: functional; conditions: PC-3
[10] = Cell cycle arrest in human PC3 cells assessed as accumulation at S phase at 1.3 uM after 24 hrs by propidium iodide staining based flow cytometry (reference value: 15.3 +/- 3.1%); type: functional; conditions: PC-3; how it was run: as §1
[11] = Cell cycle arrest in human PC3 cells assessed as accumulation at G0/G1 phase at 0.04 uM after 24 hrs by propidium iodide staining based flow cytometry (reference value: 55.6 +/- 1.4%); type: functional; conditions: PC-3; how it was run: as §1
[12] = Cell cycle arrest in human PC3 cells assessed as accumulation at S phase at 0.04 uM after 24 hrs by propidium iodide staining based flow cytometry (reference value: 25.8 +/- 0.7%); type: functional; conditions: PC-3; how it was run: as §1
[13] = Cell cycle arrest in human PC3 cells assessed as accumulation at G2/M phase at 0.04 uM after 24 hrs by propidium iodide staining based flow cytometry (reference value: 18.7 +/- 0.7%); type: functional; conditions: PC-3; how it was run: as §1
[14] = Cell cycle arrest in human PC3 cells assessed as accumulation at G0/G1 phase at 0.13 uM after 24 hrs by propidium iodide staining based flow cytometry (reference value: 55.6 +/- 1.4%); type: functional; conditions: PC-3; how it was run: as §1
[15] = Cell cycle arrest in human PC3 cells assessed as accumulation at S phase at 0.13 uM after 24 hrs by propidium iodide staining based flow cytometry (reference value: 25.8 +/- 0.7%); type: functional; conditions: PC-3; how it was run: as §1
[16] = Cell cycle arrest in human PC3 cells assessed as accumulation at G2/M phase at 0.13 uM after 24 hrs by propidium iodide staining based flow cytometry (reference value: 18.7 +/- 0.7%); type: functional; conditions: PC-3; how it was run: as §1
[17] = tested on: PC-3; assay: Cytotoxicity against human PC3 cells assessed as growth inhibition at 80 uM after 72 hrs by Alamar blue assay; type: functional, cell-based

Cc1oc(C(Br)=C(Br)Br)cc(=O)c1O
Activity [1]: 5.8% | Activity [2]: 73.3% | Activity [3]: 23.8% | Activity [4]: 2.9% | IC50 [5]: 10000 nM | Activity [6]: 63.7% | Activity [7]: 18.2% | Activity [8]: 18.1% | Activity [9]: 72.7% | Activity [10]: 21.5%

CC[C@@]1(O)C(Br)=C(Br)C(=O)C1=C(Br)Br
IC50 [5]: 440 nM | Activity [11]: 63.3% | Activity [12]: 18.1% | Activity [13]: 13.6% | Activity [14]: 75% | Activity [15]: 13.8% | Activity [16]: 11.2% | Activity [6]: 88.4% | Activity [7]: 11.5% | Activity [8]: 0.1%

CC(=O)O[C@@H](C(Br)=C(Br)Br)C(Br)Br
inhibition [17]: inactive

CC(=O)O[C@H]1C(=O)[C@@]2(C)[C@H]([C@H](OC(=O)c3ccccc3)[C@]3(O)C[C@H](OC(=O)[C@H](O)[C@@H](NC(=O)c4ccccc4)c4ccccc4)C(C)=C1C3(C)C)[C@]1(OC(C)=O)CO[C@@H]1C[C@@H]2O [PACLITAXEL]
IC50 [5]: 2 nM

Source: ChEMBL document CHEMBL3813670, “Unique Polybrominated Hydrocarbons from the Australian Endemic Red Alga Ptilonia australasica” (J Nat Prod, 2016)
